The text below walks through data of ChEMBL document CHEMBL3244301, “Novel analgesic-antiinflammatory salicylates” (J Med Chem, 1978).

The subject of series [1] is Rattus norvegicus. The series is described as follows: Antiinflammatory activity against carrageenan-induced foot edema in rat administered via gastric gavage. In kind it is functional. The note with it: po. The procedure, abridged: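 Rats, six per dose level, received drug as an aqueous suspension by gastric gavage before carrageenan-induced foot edema was measured. The highest dose given was 400 mg/kg.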
In general terms: The carrageenan paw model is a standard test of acute inflammation.

Series [2] deals with Rattus norvegicus. The series can be described thus: Antiinflammatory activity against carrageenan-induced foot edema in rat at 400 mg/kg administered via gastric gavage. The format is functional, organism-based. Set-up: dose 400 mg/kg. The procedure, abridged: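 Carrageenan-induced foot edema in rats. Drugs were given as an aqueous suspension by gastric gavage to six rats at each dose level.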

For series [3], the system named is Rattus norvegicus. The series can be described thus: Analgesic activity in po dosed rat assessed as inhibition of yeast-induced inflammatory pain. In kind it is functional.
The subject of series [4] is Rattus norvegicus. The series is described as follows: Antipyretic activity in po dosed rat. In kind it is functional.
Series [5] deals with Canis familiaris. The series is described as follows: Analgesic activity in po dosed dog knee joint pain model. The format is functional. The note with it: Canis lupus familiaris.
Series [6] has as its system Rattus norvegicus. The series can be described thus: Analgesic activity in po dosed rat assessed as inhibition of adjuvant-induced arthritis pain. The format is functional.
The subject of series [7] is Rattus norvegicus. The series is described as follows: Toxicity in po dosed rat assessed as intestinal perforating ulcer. The format is organism-based. The note with it: in vivo.
The subject of series [8] is Rattus norvegicus. The series can be described thus: Toxicity in po dosed rat assessed as gastric hemorrhage. The format is organism-based, Stomach. The note with it: in vivo.
Series [9] concerns the target Cyclooxygenase (Homo sapiens) (UniProt P35354+P23219).
The nature of series [10]: Drug excretion in human urine after 96 hrs. In kind it is ADME, tissue-based. The note with it: read-out: Drug excretion.
The subject of series [11] is Rattus norvegicus. The series is described as follows: Toxicity in rat assessed as gastric hemorrhage at 256 mg/kg, po. The format is organism-based, Stomach. Set-up: dose 256 mg/kg, route oral. The note with it: in vivo.
Series [12] in a line: Plasma concentration in human at 250 mg, po after 2 hrs.
Series [13] can be described thus: Plasma concentration in human at 500 mg, po after 2 hrs.
For series [14], the system named is Rattus norvegicus. The series can be described thus: Toxicity in rat assessed as intestinal perforating ulcer at 1024 mg/kg, po. Also noted: dose 1024 mg/kg, route oral. In kind it is organism-based. The note with it: in vivo.

Molecules are shown by their SMILES. In brackets after ≈: the same amount, converted by molar mass. Activity calls are given as the source filed them. The rule behind the calls is not given here.

As for `CCCCOC(=O)Oc1ccc(-c2ccc(F)cc2)cc1C(=O)O`, in series [1], the ED50 amounted to 25 mg/kg. `O=C(O)c1cccc(-c2ccc(Cl)cc2)c1O`: the outcome in series [2] was inactive. Take `O=C(O)c1cc(-c2ccccc2)cc(F)c1O`: the ED50 in series [1] was 110 mg/kg. As to `CC1=C(CC(=O)O)c2cc(F)ccc2/C1=C\c1ccc([S+](C)[O-])cc1` (centres undefined) [SULINDAC], the ED50 in [3] is 1.7 mg/kg; in series [4], 2.9 mg/kg; in [5], 45 mg/kg; in series [6], 0.55 mg/kg; in series [7] it was 69 mg/kg; in series [8], 27 mg/kg. In addition, in [9], the ED50 entry was “inactive”. In turn, `O=C(O)c1cc(-c2ccc(C(F)(F)F)cc2)ccc1O` had an ED50 in series [1] of 50 mg/kg. The same measure, in the same setting: the same measure for `CC(=O)Oc1ccc(-c2ccccc2)cc1C(=O)O`: 170 mg/kg; for `CC(=O)Oc1c(F)cccc1C(=O)O`: 281 mg/kg; for `CCOC(=O)Oc1ccc(-c2ccc(F)cc2F)cc1C(=O)O`: 30 mg/kg.

In series [1], `Cc1cc(-c2ccccc2)cc(C(=O)O)c1O` returned an ED50 of 60 mg/kg. On the same count and under the same terms, the same measure for `O=C(O)c1cc(-c2ccccc2)ccc1O`: 54 mg/kg. With `CC(C)Cc1ccc(C(C)C(=O)O)cc1` (centres undefined) [IBUPROFEN], the ED50 in [3] was 2.6 mg/kg; in series [4], 5.9 mg/kg; in series [6], 28 mg/kg; in series [7] it was under 256 mg/kg; in series [8], under 16 mg/kg. In the case of `CC(=O)Oc1ccc(-c2ccc(F)cc2F)cc1C(=O)O`, in series [1], the ED50 is 27 mg/kg.

The compound `Cc1cc(F)ccc1-c1ccc(O)c(C(=O)O)c1` gave an ED50 in [1] of 76 mg/kg. In the case of `CCCc1cc(-c2ccc(F)cc2)cc(C(=O)O)c1O`, the outcome in series [2] was inactive. Take `O=C(O)c1ccc(-c2ccccc2)cc1O`: the ED50 in series [1] came out at 150 mg/kg.

On to `O=C(O)c1cc(-c2ccc(F)cc2)ccc1O`, for which the ED50 in [1] amounted to 14 mg/kg. The same measure, in the same setting: next, `Cc1cc(-c2ccc(F)cc2)cc(C(=O)O)c1O`: 60 mg/kg; `O=C(O)c1ccccc1O` [SALICYLIC ACID]: 77 mg/kg. For the compound `COc1cc(-c2ccc(O)c(C(=O)O)c2)ccc1F`, in series [2], the outcome was inactive.

Take `O=C(O)c1cc(C2CCCCC2)ccc1O`: the outcome in series [2] was inactive. Compound `O=C(O)c1cc(F)ccc1O` displayed an ED50 in [1] of 120 mg/kg. `CC(=O)Oc1cc(C(F)(F)F)ccc1C(=O)O` [TRIFLUSAL]: the ED50 in series [1] is 155 mg/kg. With `O=C(O)c1cc(-c2ccc(F)cc2F)ccc1O` [DIFLUNISAL], the ED50 was found to be 9.8 mg/kg in series [1]; 4.6 mg/kg in [3]; 27.8 mg/kg in series [4]; 24 mg/kg in [5]; 10.4 mg/kg in series [6]; 520 mg/kg in series [7]. The compound also gave an ED50 in series [9] of 0.6 µg/mL (≈ 2.4 µM). In addition, the dose excreted at 96 h in series [10] worked out at 95%. The Activity result in [11] is “Non-toxic”. The concentration at 2 h in series [12] worked out at 30 µg/mL; in [13] it was 99 µg/mL.

Regarding `O=C(O)c1cc(-c2cccc(F)c2)ccc1O`, the ED50 in series [1] was 40 mg/kg. `O=C(O)c1cc(-c2c(F)c(F)c(F)c(F)c2F)ccc1O` registered an ED50 in [1] of 20 mg/kg.

For the compound `COc1ccc2c(c1)c(CC(=O)O)c(C)n2C(=O)c1ccc(Cl)cc1` [INDOMETHACIN], the ED50 in [3] was 2.2 mg/kg; in [4], 1.8 mg/kg; in series [5] it was 1.7 mg/kg; in series [6] it was 0.27 mg/kg; in series [7], 5.2 mg/kg; in [8], 5.4 mg/kg. `O=C(O)c1c(O)cccc1F`: in series [2], the outcome was inactive. Same read-out and setting: next, `Cc1cc(-c2ccc(O)c(C(=O)O)c2)ccc1F`: “inactive”. Consider `O=C(O)c1cc(-c2ccc(Cl)cc2)ccc1O`, for which the ED50 in series [1] is 24 mg/kg.

As for `O=C(O)c1cc(-c2ccccc2)c(Cl)cc1O`, the outcome in series [2] was inactive. Take `CC(=O)Oc1ccccc1C(=O)O` [ASPIRIN]: the ED50 in [1] was 89 mg/kg; in [3] it was 87 mg/kg; in [4], 40 mg/kg; in series [5], 68 mg/kg; in [6], 78 mg/kg; in series [8] it was 81 mg/kg. Also, the ED50 in series [9] was determined as 13 µg/mL (≈ 72.2 µM). Also, the Activity result in series [14] is on record as “Non-toxic”. Regarding `O=C(O)c1ccc(C(F)(F)F)cc1O`, the result in series [2] was inactive.

For the compound `O=C(O)c1cc(-c2ccc(I)cc2)ccc1O`, in series [1], the ED50 stood at 120 mg/kg. On the same count and under the same terms, the same measure for `CCCCOC(=O)Oc1ccc(-c2ccc(F)cc2F)cc1C(=O)O`: 12 mg/kg. On the same count and under the same terms, the same measure for `O=C(O)c1ccc(F)cc1O`: 400 mg/kg; for `O=C(O)c1cc(-c2ccccc2F)ccc1O`: 20 mg/kg; for `O=C(O)c1cccc(-c2ccccc2)c1O`: 130 mg/kg. On the same count and under the same terms, next, `O=C(O)c1cccc(F)c1O`: 90 mg/kg. As for `O=C(O)c1c(O)cccc1-c1ccccc1`, the outcome in series [2] was inactive. With `O=C(O)c1ccc(-c2ccc(F)cc2)cc1O`, the ED50 in series [1] came out at 400 mg/kg. Turning to `CC(=O)Oc1ccc(-c2ccc(F)cc2)cc1C(=O)O` [FLUFENISAL], the ED50 in series [1] was 24 mg/kg; in [3] it was 35 mg/kg; in [4], 160 mg/kg; in [6], 40 mg/kg; in series [7], over 512 mg/kg; in series [8], over 512 mg/kg. The ED50 in series [9] was 10 µg/mL (≈ 36.5 µM).
